Experimental data taken from ChEMBL document CHEMBL1177718, “Phosphoramidate ProTides of 2'-C-methylguanosine as highly potent inhibitors of hepatitis C virus. Study of their in vitro and in vivo properties” (J Med Chem, 2010).

Key:
[1] = Cytotoxicity against human HuH7 cells after 72 hrs by celltiter-glo assay; type: cell-based, Huh-7
Summary of the method: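 Replicon 1b Huh7 cells seeded 2 × 10⁴/well; after 24 h, 11 serial 2× dilutions from 100 μM (three repeats each) with no-compound control; 72 h at 37 °C, CO₂, log-phase growth; viability by CellTiter-Glo luminescence; CC₅₀ = concentration giving 50% signal.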

[2] = system: Hepatitis C virus; assay: Antiviral activity against HCV1b infected in human HuH7 cells assessed as inhibition of viral replication after 48 hrs by luciferase reporter gene assay; type: functional, organism-based, Hepacivirus hominis; settings: genotype 1b, Huh-7, 48 h
Summary of the method: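 Huh7 cells carrying genotype 1b bicistronic subgenomic replicon, seeded 2 × 10⁴/well without G-418; compounds added 18-24 h later, 48 h exposure; 3× or 4× serial dilutions over 0.0001-10 μM in triplicate/quadruplicate; Renilla luciferase read-out versus untreated cells; EC₅₀ by four-parameter sigmoidal nonlinear regression; at least three independent assays.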

[3] = Metabolic stability in mouse plasma assessed as compound remaining at 1 ug/ml after 4 hrs; type: ADME, cell-free; settings: read-out: Stability
[4] = Metabolic stability in cynomolgus monkey plasma assessed as compound remaining at 1 ug/ml after 4 hrs; type: ADME, cell-free, Macaca fascicularis; settings: read-out: Stability
Summary of the method: (§1)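 Duplicate incubations; compound at final 1 μg/mL in plasma preincubated and kept at […]; samples taken at 30 or 240 min, quenched with ice-cold acetonitrile, centrifuged, supernatant diluted with water; parent quantified by LC-MS/MS (Polar-RP column, formic acid water/acetonitrile gradient, positive ion mode); % remaining reported.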

[5] = Metabolic stability in dog plasma assessed as compound remaining at 1 ug/ml after 30 mins; type: ADME, cell-free, Canis lupus familiaris; settings: read-out: Stability; summary of the method: as §1
[6] = Metabolic stability in rat plasma assessed as compound remaining at 1 ug/ml after 30 mins; type: ADME, cell-free; settings: read-out: Stability; summary of the method: as §1
[7] = species: Homo sapiens; assay: Metabolic stability in human plasma assessed as compound remaining at 1 ug/ml after 30 mins
[8] = Metabolic stability in cynomolgus monkey plasma assessed as compound remaining at 1 ug/ml after 30 mins; type: ADME, cell-free, Macaca fascicularis; settings: read-out: Stability; summary of the method: as §1
[9] = Metabolic stability in rat plasma assessed as compound remaining at 1 ug/ml after 4 hrs; type: ADME, cell-free; settings: read-out: Stability; summary of the method: as §1
[10] = species: Homo sapiens; assay: Metabolic stability in human plasma assessed as compound remaining at 1 ug/ml after 4 hrs
[11] = Metabolic stability in dog plasma assessed as compound remaining at 1 ug/ml after 4 hrs; type: ADME, cell-free, Canis lupus familiaris; settings: read-out: Stability; summary of the method: as §1
[12] = Metabolic stability in mouse plasma assessed as compound remaining at 1 ug/ml after 30 mins; type: ADME, cell-free; settings: read-out: Stability
[13] = Metabolic stability in dog intestine S9 fraction assessed as compound remaining at 10 uM after 60 mins by HPLC analysis in presence of NADP; type: ADME, tissue-based, Canis lupus familiaris; settings: read-out: Stability
Summary of the method: (§2)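 Liver or intestinal S9 at final 1 mg/mL in 50 mM potassium phosphate, with or without NADPH-regenerating system (1.3 mM NADP, 3.3 mM glucose-6-phosphate, 0.4 U/mL G6PDH, 3.3 mM MgCl₂); 10 min preincubation at 37 °C; compound at final 10 μM; samples at start and 60 min quenched in cold acetonitrile, centrifuged, HPLC; % parent remaining.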

[14] = Metabolic stability in dog liver S9 fraction assessed as compound remaining at 10 uM after 60 mins by HPLC analysis in presence of NADP; type: ADME, subcellular, Canis lupus familiaris; settings: read-out: Stability; summary of the method: as §2
[15] = Metabolic stability in dog liver S9 fraction assessed as compound remaining at 10 uM after 60 mins by HPLC analysis in absence of NADP; type: ADME, subcellular, Canis lupus familiaris; settings: read-out: Stability; summary of the method: as §2
[16] = Metabolic stability in human intestine S9 fraction assessed as compound remaining at 10 uM after 60 mins by HPLC analysis in absence of NADP; type: ADME, tissue-based; settings: read-out: Stability; summary of the method: as §2
[17] = Metabolic stability in human liver S9 fraction assessed as compound remaining at 10 uM after 60 mins by HPLC analysis in absence of NADP; type: ADME, subcellular; settings: read-out: Stability; summary of the method: as §2
[18] = Metabolic stability in human intestine S9 fraction assessed as compound remaining at 10 uM after 60 mins by HPLC analysis in presence of NADP; type: ADME, tissue-based; settings: read-out: Stability; summary of the method: as §2
[19] = Metabolic stability in human liver S9 fraction assessed as compound remaining at 10 uM after 60 mins by HPLC analysis in presence of NADP; type: ADME, subcellular; settings: read-out: Stability; summary of the method: as §2

| Structure (SMILES) | EC50 [2] [nM] | remaining at 4 h, 1 ug/ml [3] [%] | remaining at 4 h, 1 ug/ml [4] [%] | remaining at 0.5 h, 1 ug/ml [5] [%] | remaining at 0.5 h, 1 ug/ml [6] [%] | remaining at 0.5 h, 1 ug/ml [7] [%] | remaining at 0.5 h, 1 ug/ml [8] [%] | remaining at 4 h, 1 ug/ml [9] [%] | remaining at 4 h, 1 ug/ml [10] [%] | remaining at 4 h, 1 ug/ml [11] [%] | remaining at 0.5 h, 1 ug/ml [12] [%] | remaining at 1 h, 10 µM [13] [%] | remaining at 1 h, 10 µM [14] [%] | remaining at 1 h, 10 µM [15] [%] | remaining at 1 h, 10 µM [16] [%] | remaining at 1 h, 10 µM [17] [%] | remaining at 1 h, 10 µM [18] [%] | remaining at 1 h, 10 µM [19] [%] | CC50 at 72 h [1] [nM] |
| --- | --- | --- | --- | --- | --- | --- | --- | --- | --- | --- | --- | --- | --- | --- | --- | --- | --- | --- | --- |
| CCCCOC(=O)[C@H](C)NP(=O)(OC[C@H]1O[C@@H](n2cnc3c(=O)[nH]c(N)nc32)[C@](C)(O)[C@@H]1O)Oc1cccc2ccccc12 (some centres not stated) | 100 | 0 | 81 | 95 | 0.4 | 100 | 98 | 0 | 97 | 90 | 0 |  |  |  |  |  |  |  | > 100000 |
| C[C@H](NP(=O)(OC[C@H]1O[C@@H](n2cnc3c(=O)[nH]c(N)nc32)[C@](C)(O)[C@@H]1O)Oc1cccc2ccccc12)C(=O)OCCCc1ccccc1 (some centres not stated) | 170 |  |  |  |  |  |  |  |  |  |  |  |  |  |  |  |  |  | > 100000 |
| COC(=O)[C@H](CCSC)NP(=O)(OC[C@H]1O[C@@H](n2cnc3c(=O)[nH]c(N)nc32)[C@](C)(O)[C@@H]1O)Oc1cccc2ccccc12 (some centres not stated) | 280 |  |  |  |  |  |  |  |  |  | 76 | 56 | 40 | 57 | 27 | 14 | 42 | 3 | > 100000 |
| CSCC[C@H](NP(=O)(OC[C@H]1O[C@@H](n2cnc3c(=O)[nH]c(N)nc32)[C@](C)(O)[C@@H]1O)Oc1cccc2ccccc12)C(=O)OC(C)C (some centres not stated) | 340 | 32 | 93 | 100 | 2.3 |  | 96 | 0.5 |  | 100 | 76 |  |  |  |  |  |  |  | > 100000 |
| CC(C)(NP(=O)(OC[C@H]1O[C@@H](n2cnc3c(=O)[nH]c(N)nc32)[C@](C)(O)[C@@H]1O)Oc1cccc2ccccc12)C(=O)OCc1ccccc1 (some centres not stated) | 1500 | 0 | 83 | 100 | 0 | 100 | 92 | 0 | 41 | 100 | 0 |  |  |  |  |  |  |  |  |

The next compounds have a lower EC50 [2] than those just listed; values first:

| EC50 [2] [nM] | remaining at 4 h, 1 ug/ml [3] [%] | remaining at 4 h, 1 ug/ml [4] [%] | remaining at 0.5 h, 1 ug/ml [5] [%] | remaining at 0.5 h, 1 ug/ml [6] [%] | remaining at 0.5 h, 1 ug/ml [7] [%] | remaining at 0.5 h, 1 ug/ml [8] [%] | remaining at 4 h, 1 ug/ml [9] [%] | remaining at 4 h, 1 ug/ml [10] [%] | remaining at 4 h, 1 ug/ml [11] [%] | remaining at 0.5 h, 1 ug/ml [12] [%] | remaining at 1 h, 10 µM [13] [%] | remaining at 1 h, 10 µM [14] [%] | remaining at 1 h, 10 µM [15] [%] | remaining at 1 h, 10 µM [16] [%] | remaining at 1 h, 10 µM [17] [%] | remaining at 1 h, 10 µM [18] [%] | remaining at 1 h, 10 µM [19] [%] | Structure (SMILES) | CC50 at 72 h [1] [nM] |
| --- | --- | --- | --- | --- | --- | --- | --- | --- | --- | --- | --- | --- | --- | --- | --- | --- | --- | --- | --- |
| 91 | 0 | 94 | 98 | 0 | 100 | 94 | 0 | 96 | 98 | 0 |  |  |  |  |  |  |  | CCCCCOC(=O)[C@H](C)NP(=O)(OC[C@H]1O[C@@H](n2cnc3c(=O)[nH]c(N)nc32)[C@](C)(O)[C@@H]1O)Oc1cccc2ccccc12 (some centres not stated) |  |
| 90 |  |  |  |  |  |  |  |  |  |  |  |  |  |  |  |  |  | C[C@H](NP(=O)(OC[C@H]1O[C@@H](n2cnc3c(=O)[nH]c(N)nc32)[C@](C)(O)[C@@H]1O)Oc1cccc2ccccc12)C(=O)OCCc1ccccc1 (some centres not stated) | > 100000 |
| 70 |  |  |  |  |  |  |  |  |  |  |  |  |  |  |  |  |  | C[C@H](NP(=O)(OC[C@H]1O[C@@H](n2cnc3c(=O)[nH]c(N)nc32)[C@](C)(O)[C@@H]1O)Oc1cccc2ccccc12)C(=O)OC1CCCC1 (some centres not stated) | > 100000 |
| 45 | 0 | 100 | 100 | 2.5 | 100 | 100 | 0.5 | 100 | 100 | 2.9 |  |  |  |  |  |  |  | C[C@H](NP(=O)(OC[C@H]1O[C@@H](n2cnc3c(=O)[nH]c(N)nc32)[C@](C)(O)[C@@H]1O)Oc1cccc2ccccc12)C(=O)OC1CCCCC1 (some centres not stated) | > 100000 |
